Test results published in paper PMC8513424 (Laryngoscope Investigative Otolaryngology, 2021).
Like-named read-outs stand apart in the source and are kept apart here.

What was measured:
[1] = test system: patients with NF2 or sporadic meningioma; assay: Pilot 1 safety and tolerability; format: in vivo, human
Summary of the method: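 Pilot 1 was a subset of a phase I, 3 + 3 dose-escalation study of the oral test compound in solid tumors. Dosing started at 30 mg three times weekly for 3 weeks, then 1 week off, per 28-day cycle. Adults (≥18 y, ECOG 0-1) had NF2-associated or sporadic VS/meningioma with ≥15% volumetric growth on pre-enrollment MRI. Toxicities were graded by CTCAE v4.0.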

[2] = test system: NF2‐associated or sporadic VS or meningiomas; assay: Pilot 1 tumor volumetric measurement by MRI; format: in vivo, human
[3] = test system: hearing of patients with NF2; assay: Pilot 1 audiograms; format: in vivo, human
[4] = test system: p‐AKT, p‐S6 and p‐ERK in VS and meningioma; assay: Pilot 2 fluorescent Western blotting of resected tumors; format: in vivo, human
Summary of the method: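 Patients took 40 mg of the test compound orally three times weekly for 3 weeks before resection. VS were split into peripheral capsule and center. Tumor lysates were run on fluorescent Western blots for p-AKT, total AKT, p-S6, total S6, p-ERK and total ERK. Phospho/total ratios were expressed as percent of an untreated banked VS or meningioma set as 100%.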

[5] = Stability in whole blood kept on ice; format: in vitro ADME
[6] = test system: AKT phosphorylation in primary human VS cells; assay: AKT phosphorylation in primary VS cells; format: cell-based; conditions: Figure S2
human VS cells = conditions: cited from earlier work
primary meningioma cells = conditions: read-out: IC50, primary meningioma cells; cited from earlier work
[7] = test system: NF2‐deficient benign meningioma Ben‐Men‐1 cells; conditions: cited from earlier work
VS and meningioma cells = conditions: cited from earlier work
schwannoma xenografts = conditions: cited from earlier work
Ben‐Men‐1 xenograft = conditions: cited from earlier work
[8] = test system: patients with multiple myeloma, and T‐ and B‐cell lymphomas; conditions: three times weekly for 3 weeks of a 28‐day cycle; cited from earlier work
[9] = test system: patients with advanced solid tumors; conditions: cited from earlier work
[10] = day one, cited from earlier work
[11] = Patient 1.1, 837 days on AR‐42, Left parieto‐occipital Meningioma
[12] = Patient 1.1, 837 days on AR‐42, Right neck Schwannoma
[13] = Patient 1.1, Left parieto‐occipital Meningioma
[14] = Patient 1.1, Right IAC Schwannoma
[15] = Patient 1.1, Right neck Schwannoma
[16] = Patient 1.2, 84 days on AR‐42, Right intradural C1 Meningioma
[17] = Patient 1.2, Left trigeminal Schwannoma
[18] = Patient 1.2, Right intradural C1 Meningioma
[19] = Patient 1.4, 275 days on AR‐42, Left IAC Schwannoma
[20] = Patient 1.4, 275 days on AR‐42, Left posterior fossa Meningioma
[21] = Patient 1.4, Left IAC Schwannoma
[22] = Patient 1.4, Left posterior fossa Meningioma
[23] = Patient 1.4, Let foramen magnum Meningioma
[24] = Patient 1.4, Right IAC Schwannoma
[25] = Patient 1.4, Right anterior falx Meningioma
[26] = Patient 1.5, 134 days on AR‐42, Right petroclinoid Meningioma
[27] = Patient 1.5, Right petroclinoid Meningioma
[28] = Patient 1.6, 58 days on AR‐42, Right IAC Schwannoma
[29] = Patient 1.6, Left IAC Schwannoma
[30] = Patient 1.6, Right IAC Schwannoma
[31] = Patient 1.7, Left IAC Schwannoma
[32] = Patient 1.7, Left prepontine cistern Meningioma
[33] = post‐treatment vs on AR‐42, of 11
[34] = pre‐treatment to on‐treatment, of 15

CC(C)[C@H](C(=O)Nc1ccc(C(=O)NO)cc1)c1ccccc1 [AR‐42]
Dose‐limiting toxicity ([1]; Patient 1.7, 80 mg, after 10 days of treatment, or 5 doses): grade 4 psychiatric disorder
Tolerability ([1]; Pilot 1, 60 mg): generally well tolerated
Arrhythmias or QT prolongations ([1]; Pilot 1, 60‐80 mg): no reported arrhythmias or QT prolongations of any grade
Median on‐treatment estimated annual growth rate ([2]; 11 evaluable lesions): 22%
Median post‐treatment estimated annual growth rate ([2]; 11 evaluable lesions): 10%
% Volume growth on Rx [2, 11]: 54%
On Rx response [2, 11]: PD (progressive disease (>20% increase in volume))
% Volume growth on Rx ([2]; Patient 1.1, 837 days on AR‐42, Right IAC Schwannoma): −2%
% Volume growth on Rx [2, 12]: 52%
On Rx response [2, 12]: PD (progressive disease (>20% increase in volume))
Change in GR Pre to On Rx (%) [2, 13]: −128%
Change in GR Pre to post Rx [2, 13]: −26%
Est. annual growth rate On Rx (%) [2, 13]: 23%
Est. annual growth rate Post Rx [2, 13]: 125%
Change in GR Pre to On Rx (%) [2, 14]: −61%
Change in GR Pre to post Rx [2, 14]: −10%
Est. annual growth rate On Rx (%) [2, 14]: −1%
Est. annual growth rate Post Rx [2, 14]: 50%
Change in GR Pre to On Rx (%) [2, 15]: −69%
Change in GR Pre to post Rx [2, 15]: −79%
Est. annual growth rate On Rx (%) [2, 15]: 22%
Est. annual growth rate Post Rx [2, 15]: 12%
% Volume growth on Rx ([2]; Patient 1.2, 84 days on AR‐42, Left trigeminal Schwannoma): −9%
% Volume growth on Rx [2, 16]: 26%
On Rx response [2, 16]: PD (progressive disease (>20% increase in volume))
Change in GR Pre to On Rx (%) [2, 17]: −54%
Change in GR Pre to post Rx [2, 17]: −11%
Est. annual growth rate On Rx (%) [2, 17]: −46%
Est. annual growth rate Post Rx [2, 17]: −3%
Change in GR Pre to On Rx (%) [2, 18]: 122%
Change in GR Pre to post Rx [2, 18]: −6%
Est. annual growth rate On Rx (%) [2, 18]: 138%
Est. annual growth rate Post Rx [2, 18]: 10%
% Volume growth on Rx [2, 19]: 60%
On Rx response [2, 19]: PD (progressive disease (>20% increase in volume))
% Volume growth on Rx [2, 20]: −24%
On Rx response [2, 20]: PR (partial response (>20% decrease in volume))
% Volume growth on Rx ([2]; Patient 1.4, 275 days on AR‐42, Let foramen magnum Meningioma): −19%
% Volume growth on Rx ([2]; Patient 1.4, 275 days on AR‐42, Right IAC Schwannoma): 9%
% Volume growth on Rx ([2]; Patient 1.4, 275 days on AR‐42, Right anterior falx Meningioma): 0%
Change in GR Pre to On Rx (%) [2, 21]: −10%
Change in GR Pre to post Rx [2, 21]: 20%
Est. annual growth rate On Rx (%) [2, 21]: 92%
Est. annual growth rate Post Rx [2, 21]: 122%
Change in GR Pre to On Rx (%) [2, 22]: −170%
Change in GR Pre to post Rx [2, 22]: −125%
Est. annual growth rate On Rx (%) [2, 22]: −37%
Est. annual growth rate Post Rx [2, 22]: 8%
Change in GR Pre to On Rx (%) [2, 23]: −158%
Change in GR Pre to post Rx [2, 23]: −138%
Est. annual growth rate On Rx (%) [2, 23]: −30%
Est. annual growth rate Post Rx [2, 23]: −10%
Change in GR Pre to On Rx (%) [2, 24]: −133%
Est. annual growth rate On Rx (%) [2, 24]: 18%
Change in GR Pre to On Rx (%) [2, 25]: 0%
Change in GR Pre to post Rx [2, 25]: 0%
Est. annual growth rate On Rx (%) [2, 25]: 0%
Est. annual growth rate Post Rx [2, 25]: 0%
% Volume growth on Rx [2, 26]: 104%
On Rx response [2, 26]: PD (progressive disease (>20% increase in volume))
Change in GR Pre to On Rx (%) [2, 27]: 41%
Change in GR Pre to post Rx [2, 27]: −232%
Est. annual growth rate On Rx (%) [2, 27]: 241%
Est. annual growth rate Post Rx [2, 27]: −32%
% Volume growth on Rx ([2]; Patient 1.6, 58 days on AR‐42, Left IAC Schwannoma): 15%
% Volume growth on Rx [2, 28]: 40%
On Rx response [2, 28]: PD (progressive disease (>20% increase in volume))
Change in GR Pre to On Rx (%) [2, 29]: 64%
Change in GR Pre to post Rx [2, 29]: 32%
Est. annual growth rate On Rx (%) [2, 29]: 93%
Est. annual growth rate Post Rx [2, 29]: 61%
Change in GR Pre to On Rx (%) [2, 30]: 187%
Est. annual growth rate On Rx (%) [2, 30]: 245%
% Volume growth on Rx ([2]; Patient 1.7, 10 days on AR‐42, Left IAC Schwannoma): 4%
% Volume growth on Rx ([2]; Patient 1.7, 10 days on AR‐42, Left prepontine cistern Meningioma): −9%
Change in GR Pre to On Rx (%) [2, 31]: 13%
Est. annual growth rate On Rx (%) [2, 31]: 50%
Change in GR Pre to On Rx (%) [2, 32]: −120%
Est. annual growth rate On Rx (%) [2, 32]: −113%
Share of tumors with stable growth ([2]; estimated percent annual growth rates): 20%
Meningiomas progressed on AR‐42 ([2]; of 7 meningiomas): three
Meningiomas stable or regressed on AR‐42 ([2]; of 7 meningiomas): Four
VS progressed on AR‐42 ([2]; of 8 VS): three
VS stable on AR‐42 ([2]; of 8 VS): Five
Tumors with stable disease on AR‐42 ([2]; of 15 evaluable tumors): eight
Share of tumors with partial response ([2]; of 15 tumors): 7%
Decrease in volume of the tumor with partial response ([2]; on AR‐42): 24%
Duration of partial response ([2]; posterior fossa meningioma of Patient 1.4): 3 years
Tumors that rebounded in growth rate (increased more than 20%) after termination [2, 33]: 4
Tumors with growth rate decreased after termination [2, 33]: 3
Tumors with growth rate not changed after termination [2, 33]: 4
Tumors with increased growth rates (>20% increase) [2, 34]: four
Tumors with reduced growth rates (>20% decrease in growth rate) [2, 34]: eight
Tumors with stable growth rates (± <20% change) [2, 34]: three
Median reduction in annual growth rate ([2]; pre‐treatment to on‐treatment, P = 0.259): −54%
Pure tone average (PTA) after treatment ([3]; Patient 1.6, from 17 db at initiation): 55 db
Measurable hearing in the contralateral ear on AR‐42 ([3]; patients 1.1, 1.4 and 1.7): remained stable
p‐S6 in meningioma ([4]; Patient 2.7, vs untreated meningioma): reduction in p‐S6
p‐AKT in meningioma ([4]; Patient 2.7, vs untreated meningioma tumors): not reduced
Levels of p‐ERKs and p‐S6 in AR‐42‐treated VS ([4]; vs untreated VS, 40 mg): substantially reduced in three of four
p‐AKT levels in AR‐42‐treated VS tumors ([4]; vs untreated VS, 40 mg): decreased p‐AKT levels in three of four
Time stable in blood kept on ice [5]: more than 4 hours
AKT phosphorylation in primary human VS cells [6]: reduced AKT phosphorylation
IC50 (human VS cells; read-out: IC50, growth inhibition of human VS cells): 500 nM
IC50 (human VS cells; read-out: IC50 for schwannomas, previous in vitro studies): ~500 nM
IC50 (primary meningioma cells): 1500 nM
IC50 ([7]; read-out: IC50, Ben‐Men‐1 cells): 1000 nM
IC50 ([7]; read-out: IC50 for meningiomas, previous in vitro studies): ~1000 nM
Apoptosis (VS and meningioma cells): triggered apoptosis
Cell cycle effect (VS and meningioma cells): induced cell‐cycle arrest at G2/M
p‐AKT levels (VS and meningioma cells): decreased p‐AKT levels
AKT activation in schwannoma xenografts (schwannoma xenografts): decreased AKT activation
Apoptosis in schwannoma xenografts (schwannoma xenografts): induced apoptosis
Growth of schwannoma xenografts (schwannoma xenografts): inhibited the growth of schwannoma xenografts
Meningioma tumor volumes (Ben‐Men‐1 xenograft): markedly diminished meningioma tumor volumes
Tumor return after treatment (Ben‐Men‐1 xenograft; followed 6 months post‐treatment): tumors did not return
Maximum tolerated dose (MTD) [8]: 40 mg
Dose‐limiting toxicities (DLTs) ([9]; 30, 60 or 80 mg orally): grade 3 thrombocytopenia and grade 4 psychosis
Median progression‐free survival ([9]; NF2 and non‐NF2 meningioma subset, RECIST, 95% CI: 1.9—not reached): 9.1 months
Most common treatment‐related adverse events [9]: cytopenias, fatigue, and nausea
Recommended phase II dose ([9]; daily, three times weekly for 3 weeks of a 28‐day cycle): 60 mg
Mean maximal plasma concentration ([10]; 60 mg dose): 1.48 (±0.38) μM
Maximum plasma concentration ([10]; Patient 1.7, 80 mg dose): 3.25 µM
